Results as given in ChEMBL document CHEMBL2029211, “From a marine neuropeptide to antimicrobial pseudopeptides containing aza-β(3)-amino acids: structure and activity” (J Med Chem, 2012).
≈ marks a conversion by molar mass, not a printed value. Calls of active or inactive are those of the source. The calls are words filed in the database; no cut-off is given here. Starred links: 1 amine or outer side, 2 acyl side, 3 side chain; linkers in the order of their positions; H or OH if unused. Non-standard residues stand in square brackets, D forms with d. Residues, ends and D or L forms follow the SMILES beside them. *: point of attachment. azaβ3(1Nal) = O=C(CN(Cc1cccc2ccccc12)N[*:1])[*:2]; X2 = O=C(CN(Cc1ccc2ccccc2c1)N[*:1])[*:2]; X1 = NC(=O)CN(Cc1cccc2ccccc12)N*; X3 = NC(=O)CN(Cc1ccc2ccccc2c1)N*; X4 = NCCCCN(CC(=O)[*:2])N[*:1]

Columns and labels:
Pseudomonas aeruginosa = assay: Antibacterial activity against Pseudomonas aeruginosa after 20 hrs by liquid growth inhibition assay; type: functional
Method in brief: (§1)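 Liquid growth inhibition with peptides dissolved in distilled water, final 20–640 μg.mL-1, added to mid-log bacteria at starting D600 = 0.001. Standard strains in poor broth (1% peptone, 0.5% NaCl, pH 7.5); pathogenic strains in poor broth plus 0.3% beef extract. Incubated 20 h at 30°C; growth read as OD at 595 nm; MIC taken as lowest concentration giving 100% inhibition.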

Salmonella typhimurium = assay: Antibacterial activity against Salmonella typhimurium after 20 hrs by liquid growth inhibition assay; type: functional, Salmonella enterica subsp. enterica serovar Typhimurium; method in brief: as §1
Vibrio alginolyticus = assay: Antibacterial activity against Vibrio alginolyticus after 20 hrs by liquid growth inhibition assay; type: functional
Method in brief: (§2)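 Vibrios cultured in saline poor broth (1% peptone, 1.5% NaCl, pH 7.2), diluted from mid-log phase to starting D600 = 0.001, then exposed to water-dissolved peptides at final 20–640 μg.mL-1. Incubated 20 h at 18°C; OD read at 595 nm. MIC is the lowest concentration giving 100% inhibition.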

Escherichia coli = assay: Antibacterial activity against Escherichia coli after 20 hrs by liquid growth inhibition assay; type: functional; method in brief: as §1
Vibrio aestuarianus = assay: Antibacterial activity against Vibrio aestuarianus after 20 hrs by liquid growth inhibition assay; type: functional; method in brief: as §2
Priestia megaterium = assay: Antibacterial activity against Bacillus megaterium after 20 hrs by liquid growth inhibition assay; type: functional; method in brief: as §1
Klebsiella pneumoniae = assay: Antibacterial activity against Klebsiella pneumoniae after 20 hrs by liquid growth inhibition assay; type: functional; method in brief: as §1
Vibrio harveyi = assay: Antibacterial activity against Vibrio harveyi after 20 hrs by liquid growth inhibition assay; type: functional; method in brief: as §2
Staphylococcus aureus = assay: Antibacterial activity against Staphylococcus aureus after 20 hrs by liquid growth inhibition assay; type: functional; method in brief: as §1
Vibrio splendidus = assay: Antibacterial activity against Vibrio splendidus after 20 hrs by liquid growth inhibition assay; type: functional; method in brief: as §2
Listeria monocytogenes = assay: Antibacterial activity against Listeria monocytogenes after 20 hrs by liquid growth inhibition assay; type: functional
Method in brief: (§3)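 Bacteria grown in brain heart infusion and challenged at mid-log phase (starting D600 = 0.001) with water-dissolved peptides at final 20–640 μg.mL-1. After 20 h at 30°C, OD at 595 nm was read. MIC is the lowest concentration giving complete (100%) growth inhibition.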

Enterococcus faecalis = assay: Antibacterial activity against Enterococcus faecalis after 20 hrs by liquid growth inhibition assay; type: functional; method in brief: as §3
[1] = Toxicity in rabbit erythrocytes assessed as hemolysis up to 320 ug/ml; type: cell-based, Oryctolagus cuniculus, Erythrocyte; conditions: read-out: Activity
Method in brief: (§4)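 Freshly isolated rabbit erythrocytes were incubated 1 h at 37°C with peptide in PBS at 20 to 320 μg.mL−1. Supernatant OD was read at 415 nm, with PBS as zero and 1% Triton X-100 as 100% hemolysis; triplicate for each concentration and control.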

[2] = (§5) Cytotoxicity against CHOK1 cells assessed as cell viability at 640 ug/ml after 36 hrs by MTT assay; type: cell-based, Cricetulus griseus, CHO-K1; conditions: chinese hamster, CHO-K1 cells; read-out: Activity
Method in brief: (§6)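 CHO-K1 cells (1.34×10^4/well) in Ham F12 with L-glutamine and 10% foetal calf serum were preincubated 6 h at 37 °C, 5% CO2. Peptides in PBS were added at final 20–640 μg.mL−1 for 36 h. Viability was read by MTT reduction at 570 nm, with PBS as 100% and 1% Triton X-100 as 0% viability; triplicates.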

[3] = Ratio of toxicity in CHOK1 cells to MIC for Salmonella typhimurium; type: functional, CHO-K1
[4] = Ratio of toxicity in CHOK1 cells to MIC for Listeria monocytogenes; type: functional, CHO-K1
[5] = Ratio of toxicity in CHOK1 cells to MIC for Staphylococcus aureus; type: functional, CHO-K1
[6] = Ratio of HD50 for rabbit erythrocytes to MIC for Staphylococcus aureus; type: functional
CHO-K1 [7] = assay: Cytotoxicity against CHOK1 cells assessed as cell viability up to 40 ug/ml after 36 hrs by MTT assay; type: cell-based, Cricetulus griseus; conditions: chinese hamster, cho-k1, 36 h; method in brief: as §6
[8] = Toxicity in rabbit erythrocytes assessed as hemolysis; type: cell-based, Oryctolagus cuniculus, Erythrocyte; conditions: read-out: HD50 (the source's name); method in brief: as §4
[9] = Cytotoxicity against CHOK1 cells assessed as cell viability at 160 ug/ml after 36 hrs by MTT assay; type: cell-based, Cricetulus griseus; conditions: chinese hamster, CHO-K1 cells; read-out: Activity; method in brief: as §6
CHO-K1 [10] = assay: as §5; type: cell-based, Cricetulus griseus; conditions: chinese hamster, cho-k1, 36 h; method in brief: as §6
[11] = Salmonella enterica subsp. enterica serovar Typhimurium

Row | MIC (Pseudomonas aeruginosa) | MIC (Salmonella typhimurium; Salmonella enterica) | MIC (Vibrio alginolyticus) | MIC (Escherichia coli) | MIC (Vibrio aestuarianus) | MIC (Priestia megaterium) | MIC (Klebsiella pneumoniae) | MIC (Vibrio harveyi) | MIC (Staphylococcus aureus) | MIC (Vibrio splendidus) | MIC (Listeria monocytogenes) | MIC (Enterococcus faecalis) | Compound | other results
1 | 160 µg/mL (≈ 136 µM) | 80 µg/mL (≈ 68.2 µM) | 80 µg/mL (≈ 68.2 µM) | 320 µg/mL (≈ 273 µM) | 40 µg/mL (≈ 34.1 µM) | 80 µg/mL (≈ 68.2 µM) | inactive | 40 µg/mL (≈ 34.1 µM) | 80 µg/mL (≈ 68.2 µM) | 20 µg/mL (≈ 17 µM) | 80 µg/mL (≈ 68.2 µM) | > 640 µg/mL | CC(C)C[C@H](NC(=O)CN(Cc1ccc2ccccc2c1)NC(=O)[C@H](C)NC(=O)[C@H](CCCCN)NC(=O)CNC(=O)[C@H](CO)NC(=O)[C@H](CC(C)C)NC(=O)[C@H](C)N)C(=O)N[C@@H](CCCNC(=N)N)C(=O)N[C@@H](Cc1ccccc1)C(N)=O (H-ALSGKA[X2]LRF-NH2) | hemolysis [1]: 5%
2 | > 640 µg/mL |  | inactive | inactive | inactive | inactive | inactive | inactive | inactive | 320 µg/mL (≈ 285 µM) | inactive | inactive | CC(C)C[C@H](NC(=O)[C@H](C)N)C(=O)N[C@@H](CO)C(=O)NCC(=O)NN(CCCCN)CC(=O)N[C@@H](C)C(=O)N[C@@H](Cc1ccccc1)C(=O)N[C@@H](CC(C)C)C(=O)N[C@@H](CCCNC(=N)N)C(=O)N[C@@H](Cc1ccccc1)C(N)=O (H-ALSG[X4]AFLRF-NH2) | MIC (Salmonella typhimurium; [11]): inactive
3 | 640 µg/mL | 320 µg/mL | 320 µg/mL | 80 µg/mL | 80 µg/mL | 80 µg/mL | > 640 µg/mL | 320 µg/mL | 320 µg/mL | 40 µg/mL | inactive | inactive | H-ALSGKAFLRF-NH2 | hemolysis [1]: < 1.5%; viability at 36 h, 640 ug/ml [2]: 87%
4 | 160 µg/mL (≈ 129 µM) | 80 µg/mL (≈ 64.6 µM) | > 640 µg/mL | 40 µg/mL (≈ 32.3 µM) | 80 µg/mL (≈ 64.6 µM) | 20 µg/mL (≈ 16.1 µM) | inactive | 640 µg/mL (≈ 517 µM) | 20 µg/mL (≈ 16.1 µM) | 320 µg/mL (≈ 258 µM) | 80 µg/mL (≈ 64.6 µM) | > 640 µg/mL | CC(C)C[C@H](NC(=O)CN(Cc1cccc2ccccc12)NC(=O)[C@H](C)NC(=O)[C@H](CCCCN)NC(=O)CNC(=O)[C@H](CO)NC(=O)[C@H](CC(C)C)NC(=O)[C@H](C)N)C(=O)N[C@@H](CCCNC(=N)N)C(=O)NN(CC(N)=O)Cc1cccc2ccccc12 (H-ALSGKA[azaβ3(1Nal)]LR-X1) | Ratio [3]: 8; Ratio [4]: 8; Ratio [5]: 32; Ratio [6]: 10; Activity (CHO-K1 [7]): Non-toxic; HC50 [8]: 200 µg/mL; viability at 36 h, 160 ug/ml [9]: 78%; Activity (CHO-K1 [10]): Toxic
5 | 320 µg/mL (≈ 258 µM) | 160 µg/mL (≈ 129 µM) | > 640 µg/mL | 160 µg/mL (≈ 129 µM) | 80 µg/mL (≈ 64.6 µM) | 80 µg/mL (≈ 64.6 µM) | > 640 µg/mL | 640 µg/mL (≈ 517 µM) | 40 µg/mL (≈ 32.3 µM) | 640 µg/mL (≈ 517 µM) | 160 µg/mL (≈ 129 µM) | > 640 µg/mL | CC(C)C[C@H](NC(=O)CN(Cc1ccc2ccccc2c1)NC(=O)[C@H](C)NC(=O)[C@H](CCCCN)NC(=O)CNC(=O)[C@H](CO)NC(=O)[C@H](CC(C)C)NC(=O)[C@H](C)N)C(=O)N[C@@H](CCCNC(=N)N)C(=O)NN(CC(N)=O)Cc1ccc2ccccc2c1 (H-ALSGKA[X2]LR-X3) | viability at 36 h, 640 ug/ml [2]: 47%
6 | inactive |  | 320 µg/mL | 640 µg/mL | 640 µg/mL | 640 µg/mL | inactive | > 640 µg/mL | inactive | 320 µg/mL | inactive | inactive | H-ALSGDAFLRF-NH2 | MIC (Salmonella typhimurium; [11]): inactive

Row | Compound | MIC (Pseudomonas aeruginosa) | MIC (Salmonella typhimurium; Salmonella enterica) | MIC (Vibrio alginolyticus) | MIC (Escherichia coli) | MIC (Vibrio aestuarianus) | MIC (Priestia megaterium) | MIC (Klebsiella pneumoniae) | MIC (Vibrio harveyi) | MIC (Staphylococcus aureus) | MIC (Vibrio splendidus) | MIC (Listeria monocytogenes) | MIC (Enterococcus faecalis) | other results
7 | CC1(C)S[C@@H]2[C@H](NC(=O)[C@H](N)c3ccccc3)C(=O)N2[C@H]1C(=O)O [AMPICILLIN] | 320 µg/mL (≈ 916 µM) | 5 µg/mL (≈ 14.3 µM) | > 320 µg/mL | 5 µg/mL (≈ 14.3 µM) | 5 µg/mL (≈ 14.3 µM) | 20 µg/mL (≈ 57.2 µM) | 5 µg/mL (≈ 14.3 µM) | > 320 µg/mL | 5 µg/mL (≈ 14.3 µM) | 10 µg/mL (≈ 28.6 µM) | 5 µg/mL (≈ 14.3 µM) | 5 µg/mL (≈ 14.3 µM) | 
